Activity calls are given as the source filed them. No cut-off for these calls is given here.
Key:
[1] = Inhibition of recombinant Influenza A virus (A/Moscow/10/99(H3N2)) Neuraminidase N2 expressed in baculovirus infected insect cells using 4-MU-NANA as substrate preincubated for 30 mins followed by substrate addition by microplate reader analysis; parameters: species or system Influenza A virus (A/Moscow/10/1999(H3N2))
In short: (§1)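 Purified recombinant NA, with activity pre-set to roughly 10–50 nM in PBS, preincubated with serial 5-fold inhibitor dilutions in PBS (top 1 mM) at 37 °C for 30 min. MUNANA solution (167 μM, PBS) then added. Fluorescence read at ex 355/em 460 nm.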

[2] = Inhibition of recombinant Influenza A virus (A/Anhui/1/2013(H7N9)) Neuraminidase N9 expressed in baculovirus infected insect cells using 4-MU-NANA as substrate preincubated for 30 mins followed by substrate addition by microplate reader analysis; in short: as §1
[3] = Aqueous solubility of compound; assay type: physicochemical; settings: buffer
[4] = system: Influenza A virus H3N2; experiment: Antiviral activity against Influenza A virus (A/Moscow/10/99(H3N2)) expressing A/Puerto Rico/8/34(H1N1) genes infected in MDCK cells assessed as reduction in viral replication after 72 hrs by hemagglutination test; assay type: functional, organism-based, A/Moscow/10/1999(H3N2)
[5] = system: Influenza A virus; experiment: Antiviral activity against Influenza A virus (A/Anhui/1/2013(H7N9)) expressing A/Puerto Rico/8/34(H1N1) genes infected in MDCK cells assessed as reduction in viral replication after 72 hrs by hemagglutination test; assay type: functional, organism-based
[6] = system: MDCK; experiment: Cytotoxicity against MDCK cells assessed as reduction in cell viability after 72 hrs by MTT assay; assay type: cell-based, Canis lupus familiaris; settings: dog
[7] = system: Influenza A virus H3N2; experiment: Induction of viral aggregation in Influenza A virus (A/Moscow/10/99(H3N2)) at 1 mM after 3 hrs by transmission electron microscopic analysis; assay type: functional, organism-based; settings: A/Moscow/10/1999(H3N2)
In short: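 Virus (10^7 pfu in 150 μL DMEM) incubated at 37 °C for 3 h with 10 μL of 1 mM inhibitor stock in PBS, or without; then processed for transmission electron microscopy.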

[8] = system: Influenza A virus; experiment: Antiviral activity against Influenza A virus (A/Puerto Rico/8/34(H1N1)) infected in MDCK cells assessed as plaque reduction after 72 hrs by toluidine blue staining based method; assay type: functional, A/Puerto Rico/8/1934(H1N1)
[9] = Half life in Sprague-Dawley rat at 6 umol/kg, iv by HPLC analysis; assay type: ADME, organism-based; settings: in vivo
In short: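 Rats (n = 5) received a single tail-vein injection in physiological saline. Plasma levels measured by HPLC, using a reversed-phase C18 gradient with ammonium-containing aqueous/acetonitrile eluents over 5 min at 0.6 mL/min.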

[10] = system: Influenza A virus; experiment: Antiviral activity against Influenza A virus (A/Puerto Rico/8/34(H1N1)) infected in Balb/c mouse assessed as protection against lethal virus challenge by measuring body weight at 5 to 10 mg/kg qd administered intranasally for 7 days starting from 1 day post infection measured for 14 days; assay type: functional, organism-based; settings: A/Puerto Rico/8/1934(H1N1)
In short: (§2)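 BALB/c mice (6 per group) inoculated intranasally under anaesthesia with 10^5 pfu in 40 μL PBS. Inhibitor given intranasally in 40 μL PBS, either daily for 7 days from day 1 or once at 2 h pi; PBS-treated infected and uninfected controls. Weight and survival followed for 14 days; death counted at 25% weight loss or moribund. Mantel–Cox test.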

[11] = system: Influenza A virus; experiment: Antiviral activity against Influenza A virus (A/Puerto Rico/8/34(H1N1)) infected in Balb/c mouse assessed as protection against lethal virus challenge by measuring mouse survival at 5 to 10 mg/kg qd administered intranasally for 7 days starting from 1 day post infection measured for 14 days; assay type: functional, organism-based; settings: A/Puerto Rico/8/1934(H1N1); in short: as §2
[12] = system: Influenza A virus; experiment: (§3) Antiviral activity against Influenza A virus (A/Puerto Rico/8/34(H1N1)) infected in Balb/c mouse assessed as protection against lethal virus challenge by measuring body weight at 20 mg/kg administered intranasally as single dose at 2 hrs post infection measured up to 14 days post treatment relative to control; assay type: functional, A/Puerto Rico/8/1934(H1N1); in short: as §2
[13] = system: Influenza A virus; experiment: as §3, with “mouse survival” for “body weight”; assay type: functional, A/Puerto Rico/8/1934(H1N1); in short: as §2
[14] = system: Influenza A virus; experiment: (§4) Antiviral activity against Influenza A virus (A/Puerto Rico/8/34(H1N1)) assessed as decrease in lung lesions at 20 mg/kg qd administered intranasally as single dose at 2 hrs post infection measured after 7 days post infection by hematoxylin and eosin staining based microscopic analysis; assay type: functional, organism-based; settings: A/Puerto Rico/8/1934(H1N1)
[15] = system: Influenza A virus; experiment: Antiviral activity against Influenza A virus (A/Puerto Rico/8/34(H1N1)) infected in Balb/c mouse assessed as bronchial wall thickening in lungs at 5 mg/kg qd administered intranasally for 7 days starting from 1 day post infection by hematoxylin and eosin staining based microscopic analysis; assay type: functional, organism-based; settings: A/Puerto Rico/8/1934(H1N1)
[16] = system: Influenza A virus; experiment: as §4, with “Rico/8/34(H1N1)) infected in Balb/c mouse” for “Rico/8/34(H1N1))”, “bronchial wall thickening” for “decrease”, “lungs” for “lung lesions”; assay type: functional, organism-based; settings: A/Puerto Rico/8/1934(H1N1)
[17] = system: Influenza A virus; experiment: Antiviral activity against Influenza A virus (A/Puerto Rico/8/34(H1N1)) infected in Balb/c mouse assessed as immune cell infiltration in lungs at 5 mg/kg qd administered intranasally for 7 days starting from 1 day post infection by hematoxylin and eosin staining based microscopic analysis; assay type: functional, organism-based; settings: A/Puerto Rico/8/1934(H1N1)
[18] = system: Influenza A virus; experiment: as §4, with “Rico/8/34(H1N1)) infected in Balb/c mouse” for “Rico/8/34(H1N1))”, “immune cell infiltration” for “decrease”, “lungs” for “lung lesions”; assay type: functional, organism-based; settings: A/Puerto Rico/8/1934(H1N1)
[19] = system: Influenza A virus; experiment: Antiviral activity against Influenza A virus (A/Puerto Rico/8/34(H1N1)) infected in Balb/c mouse assessed as respiratory epithelium desquamation at 5 mg/kg qd administered intranasally for 7 days starting from 1 day post infection by hematoxylin and eosin staining based microscopic analysis; assay type: functional, organism-based; settings: A/Puerto Rico/8/1934(H1N1)
[20] = system: Influenza A virus; experiment: as §4, with “Rico/8/34(H1N1)) infected in Balb/c mouse” for “Rico/8/34(H1N1))”, “respiratory epithelium desquamation” for “decrease in lung lesions”; assay type: functional, organism-based; settings: A/Puerto Rico/8/1934(H1N1)
[21] = system: Influenza A virus; experiment: Antiviral activity against Influenza A virus (A/Puerto Rico/8/34(H1N1)) assessed as decrease in lung lesions at 10 mg/kg qd administered intranasally for 7 days starting from 1 day post infection by hematoxylin and eosin staining based microscopic analysis; assay type: functional, organism-based; settings: A/Puerto Rico/8/1934(H1N1)
[22] = Binding affinity to recombinant Influenza A virus (A/Moscow/10/99(H3N2)) Neuraminidase N2 expressed in baculovirus infected insect cells measured up to 400 sec by surface plasmon resonance analysis; parameters: species or system Influenza A virus (A/Moscow/10/1999(H3N2))
In short: (§5)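 NA covalently immobilised on CM5 chip by amine coupling. Analyte passed over at several concentrations in running buffer. BSA served as negative control protein. Constants from a steady-state affinity model; triplicate experiments.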

[23] = molecular target: Neuraminidase (Influenza A virus (A/Memphis/1/1971(H3N2))) (UniProt P03471); experiment: Binding affinity to recombinant Influenza A virus (A/Moscow/10/99(H3N2)) Neuraminidase N2 expressed in baculovirus infected insect cells at 100 to 1000 nM measured up to 160 sec by surface plasmon resonance analysis; in short: as §5
Sequence of Neuraminidase (Influenza A virus (A/Memphis/1/1971(H3N2))) (P03471 whole entry): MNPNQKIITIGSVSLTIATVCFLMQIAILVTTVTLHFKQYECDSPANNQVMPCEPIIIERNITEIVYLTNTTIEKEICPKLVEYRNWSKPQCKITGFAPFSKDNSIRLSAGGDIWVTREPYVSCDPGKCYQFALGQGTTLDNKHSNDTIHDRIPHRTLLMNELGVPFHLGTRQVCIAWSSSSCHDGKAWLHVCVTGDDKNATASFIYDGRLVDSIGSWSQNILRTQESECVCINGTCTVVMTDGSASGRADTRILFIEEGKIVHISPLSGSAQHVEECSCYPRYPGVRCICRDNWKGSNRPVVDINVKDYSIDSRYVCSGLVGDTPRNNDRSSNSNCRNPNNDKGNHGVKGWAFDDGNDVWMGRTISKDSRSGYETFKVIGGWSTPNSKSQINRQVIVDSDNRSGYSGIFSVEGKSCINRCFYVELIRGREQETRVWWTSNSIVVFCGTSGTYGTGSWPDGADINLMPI

[24] = system: Influenza A virus; experiment: Antiviral activity against Influenza A virus (A/Puerto Rico/8/34(H1N1)) infected in Balb/c mouse assessed as protection against lethal virus challenge by measuring body weight at 20 mg/kg administered intranasally as single dose at 2 hrs post infection measured up to 9 days post treatment; assay type: functional, organism-based; settings: A/Puerto Rico/8/1934(H1N1); in short: as §2
[25] = system: Influenza A virus; experiment: Antiviral activity against Influenza A virus (A/Puerto Rico/8/34(H1N1)) infected in Balb/c mouse assessed as protection against lethal virus challenge by measuring mouse survival at 20 mg/kg administered intranasally as single dose at 2 hrs post infection measured up to 9 days post treatment; assay type: functional, organism-based; settings: A/Puerto Rico/8/1934(H1N1); in short: as §2
[26] = Influenza A virus, A/Moscow/10/1999(H3N2), MDCK, 72 h, read-out: EC50

CC(=O)N[C@H]1[C@H]([C@H](OC(=O)NCCOCCOCCOCCOCCOCCOCCOCCOCCOCCOCCOCCOCc2cn(CC(Cn3cc(COCCOCCOCCOCCOCCOCCOCCOCCOCCOCCOCCOCCNC(=O)O[C@@H]([C@@H]4OC(C(=O)O)=C[C@H](NC(=N)N)[C@H]4NC(C)=O)[C@H](O)CO)nn3)(Cn3cc(COCCOCCOCCOCCOCCOCCOCCOCCOCCOCCOCCOCCNC(=O)O[C@@H]([C@@H]4OC(C(=O)O)=C[C@H](NC(=N)N)[C@H]4NC(C)=O)[C@H](O)CO)nn3)Cn3cc(COCCOCCOCCOCCOCCOCCOCCOCCOCCOCCOCCOCCNC(=O)O[C@@H]([C@@H]4OC(C(=O)O)=C[C@H](NC(=N)N)[C@H]4NC(C)=O)[C@H](O)CO)nn3)nn2)[C@H](O)CO)OC(C(=O)O)=C[C@@H]1NC(=N)N (stereo partly specified)
IC50 [1]: 2.8 nM | IC50 [2]: 0.8 nM | solubility [3]: Soluble | EC50 [4, 26]: 3.5 nM | EC50 [5]: 1.2 nM | Activity [6]: Non-Toxic | Activity [7]: inactive | Activity [8]: <4 nM | half-life [9]: 72 min | Activity [10]: Active | Activity [11]: Active | Activity [12]: 100% | Activity [13]: 100% | Activity [14]: Active | Activity [15]: Active | Activity [16]: Active | Activity [17]: Active | Activity [18]: Active | Activity [19]: Active | Activity [20]: Active | Activity [21]: Active

CC(=O)N[C@@H]1[C@H]([C@@H](OC(=O)NCCOCCOCCOCCOCCOCCOCc2cn(CC(Cn3cc(COCCOCCOCCOCCOCCOCCNC(=O)O[C@@H]([C@@H]4OC(C(=O)O)=C[C@H](NC(=N)N)[C@H]4NC(C)=O)[C@H](O)CO)nn3)(Cn3cc(COCCOCCOCCOCCOCCOCCNC(=O)O[C@@H]([C@@H]4OC(C(=O)O)=C[C@H](NC(=N)N)[C@H]4NC(C)=O)[C@H](O)CO)nn3)Cn3cc(COCCOCCOCCOCCOCCOCCNC(=O)O[C@@H]([C@@H]4OC(C(=O)O)=C[C@H](NC(=N)N)[C@H]4NC(C)=O)[C@H](O)CO)nn3)nn2)[C@H](O)CO)OC(C(=O)O)=C[C@@H]1NC(=N)N (stereo partly specified)
IC50 [1]: 3.8 nM | IC50 [2]: 1 nM | solubility [3]: Soluble | Kd [22]: 1.5 nM

COCCOCCOCCOCCOCCOCCOCCOCCOCCOCc1cn(CC(Cn2cc(COCCOCCOCCOCCOCCOCCOCCOCCOCCOC)nn2)(Cn2cc(COCCOCCOCCOCCOCCOCCOCCOCCOCCOC)nn2)Cn2cc(COCCOCCOCCOCCOCCOCCOCCOCCOCCOC)nn2)nn1
Activity [23]: inactive | EC50 [4]: Not Active | Activity [6]: Non-Toxic

CC(=O)N[C@H]1[C@H]([C@H](O)[C@H](O)CO)OC(C(=O)O)=C[C@@H]1N=C(N)N [ZANAMIVIR]
Activity [6]: Non-Toxic | half-life [9]: 32 min

CC(=O)N[C@H]1[C@H]([C@H](O)[C@H](O)CO)OC(C(=O)O)=C[C@@H]1NC(=N)N [ZANAMIVIR]
IC50 [1]: 3 nM | IC50 [2]: 1.5 nM | Kd [22]: 1.1 nM | EC50 [4, 26]: 17.7 nM | EC50 [5]: 6.1 nM | Activity [10]: Active | Activity [11]: Active | Activity [24]: inactive | Activity [25]: inactive | Activity [14]: inactive | Activity [15]: inactive | Activity [16]: inactive | Activity [17]: inactive | Activity [18]: inactive | Activity [19]: inactive | Activity [20]: inactive | Activity [21]: inactive

CCC(CC)O[C@@H]1C=C(C(=O)O)C[C@H](N)[C@H]1NC(C)=O [OSELTAMIVIR CARBOXYLATE]
IC50 [1]: 0.4 nM | IC50 [2]: 0.8 nM | EC50 [4, 26]: 7.1 nM | EC50 [5]: 12.3 nM | Activity [6]: Non-Toxic

CC(=O)N[C@H]1[C@H]([C@H](OC(=O)NCCOCCOCCOCc2cn(CC(Cn3cc(COCCOCCOCCNC(=O)O[C@@H]([C@@H]4OC(C(=O)O)=C[C@H](NC(=N)N)[C@H]4NC(C)=O)[C@H](O)CO)nn3)(Cn3cc(COCCOCCOCCNC(=O)O[C@@H]([C@@H]4OC(C(=O)O)=C[C@H](NC(=N)N)[C@H]4NC(C)=O)[C@H](O)CO)nn3)Cn3cc(COCCOCCOCCNC(=O)O[C@@H]([C@@H]4OC(C(=O)O)=C[C@H](NC(=N)N)[C@H]4NC(C)=O)[C@H](O)CO)nn3)nn2)[C@H](O)CO)OC(C(=O)O)=C[C@@H]1NC(=N)N (stereo partly specified)
IC50 [1]: 6.2 nM | IC50 [2]: 2.5 nM | solubility [3]: Soluble | Kd [22]: 2.2 nM

Source: ChEMBL document CHEMBL4425127 (J Med Chem, 2016)
